# Reference: ChEMBL document CHEMBL1131058, “Studies on quinazolines and 1,2,4-benzothiadiazine 1,1-dioxides. 8.1, 2 synthesis and pharmacological evaluation of tricyclic fused quinazolines and 1,2,4-benzothiadiazine 1,1-dioxides as potential alpha1-adrenoceptor antagonists” (J Med Chem, 1998)
# pKi: −log10 of the molar value.
# What was measured:
# [1] = biological target: T1, Adrenergic receptor alpha-1 (Rattus norvegicus, UniProt P15823+P23944+P43140); assay: Compound is evaluated for binding affinity towards Alpha-1 adrenergic receptor in rat brain cortex membrane; format: cell membranes
# T1 sequence (P15823 whole entry): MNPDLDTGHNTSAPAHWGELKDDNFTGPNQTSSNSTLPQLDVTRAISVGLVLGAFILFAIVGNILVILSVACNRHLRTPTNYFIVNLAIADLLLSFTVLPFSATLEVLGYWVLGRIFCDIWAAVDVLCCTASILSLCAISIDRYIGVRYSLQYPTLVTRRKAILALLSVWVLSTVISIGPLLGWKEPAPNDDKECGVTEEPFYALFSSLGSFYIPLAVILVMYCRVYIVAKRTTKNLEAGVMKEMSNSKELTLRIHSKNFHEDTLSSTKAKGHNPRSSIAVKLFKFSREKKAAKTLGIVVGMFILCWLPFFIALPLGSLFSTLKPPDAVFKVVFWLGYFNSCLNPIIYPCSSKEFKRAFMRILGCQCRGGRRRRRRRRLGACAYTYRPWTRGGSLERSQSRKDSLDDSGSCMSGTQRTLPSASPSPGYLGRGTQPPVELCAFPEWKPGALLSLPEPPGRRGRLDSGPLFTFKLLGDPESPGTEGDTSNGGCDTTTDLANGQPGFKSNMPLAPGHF
# T1 sequence (P23944 whole entry): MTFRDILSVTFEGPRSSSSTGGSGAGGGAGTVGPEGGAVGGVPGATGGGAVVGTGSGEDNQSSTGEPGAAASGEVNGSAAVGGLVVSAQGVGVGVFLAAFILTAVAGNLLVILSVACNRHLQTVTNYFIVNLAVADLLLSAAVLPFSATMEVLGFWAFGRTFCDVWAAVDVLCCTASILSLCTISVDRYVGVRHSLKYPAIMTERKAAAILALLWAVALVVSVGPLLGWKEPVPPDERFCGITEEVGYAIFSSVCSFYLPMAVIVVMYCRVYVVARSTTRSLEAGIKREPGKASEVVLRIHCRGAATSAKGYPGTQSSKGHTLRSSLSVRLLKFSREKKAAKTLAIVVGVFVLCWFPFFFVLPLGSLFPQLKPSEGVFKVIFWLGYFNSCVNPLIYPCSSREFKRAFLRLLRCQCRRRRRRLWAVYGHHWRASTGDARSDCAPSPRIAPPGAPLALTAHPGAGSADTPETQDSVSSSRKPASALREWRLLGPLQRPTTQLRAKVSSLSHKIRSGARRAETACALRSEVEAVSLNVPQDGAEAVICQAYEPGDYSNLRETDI
# T1 sequence (P43140 whole entry): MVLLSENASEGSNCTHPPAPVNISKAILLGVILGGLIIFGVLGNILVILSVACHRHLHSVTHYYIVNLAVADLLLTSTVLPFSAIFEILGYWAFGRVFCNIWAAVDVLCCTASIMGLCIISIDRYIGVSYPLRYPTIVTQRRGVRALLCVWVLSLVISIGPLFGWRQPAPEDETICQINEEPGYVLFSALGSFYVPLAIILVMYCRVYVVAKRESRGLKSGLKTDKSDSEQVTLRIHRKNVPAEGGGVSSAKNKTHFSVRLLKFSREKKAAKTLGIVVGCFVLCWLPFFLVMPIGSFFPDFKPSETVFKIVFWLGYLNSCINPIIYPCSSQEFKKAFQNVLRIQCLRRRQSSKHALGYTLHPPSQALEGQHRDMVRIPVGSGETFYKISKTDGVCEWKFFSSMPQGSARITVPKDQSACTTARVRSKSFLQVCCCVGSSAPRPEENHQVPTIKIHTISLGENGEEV
# Method in brief: (§1)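 Triplicate competition binding against 0.2-0.25 nM [³H]prazosin in Tris buffer pH 7.4, 30 min at room temperature. Competitor range 0.1-200 nM. Nonspecific binding defined with 10 µM phentolamine. Reaction stopped by GF/B filtration with two cold Tris washes. Membrane protein 300-400 µg per assay. Ki calculated from the data; mean ± SEM of 3-6 experiments.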
# D(2) dopamine receptor [2] = biological target: T2, D(2) dopamine receptor (Homo sapiens, UniProt P14416); assay: Compound is evaluated for binding affinity towards Dopamine receptor D2 using [3H]-spiperone in CHO cells at 10 uM; format: cell-based
# Sigma 2 receptor [3] = assay: Binding affinity towards Sigma 2 receptor using [3H]ifenprodil in rat brain; format: tissue-based
# Method in brief: (§2)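 Contract radioligand competition binding. Sources: 5-HT1 and 5-HT1A in rat brain cortex; 5-HT2 and σ2 in rat brain; σ in guinea pig brain; D2, rhD2 and rhD3 in CHO cells with [³H]spiperone; H1 in guinea pig lung with [³H]pyrilamine. Inhibition constants reported; no constant given where inhibition at 10 µM was below 50%.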
# [4] = biological target: T1, Adrenergic receptor alpha-1; assay: Binding affinity towards Alpha-1 adrenergic receptor measured by displacement of [3H]prazosin from rat brain cortex membranes; format: cell membranes, Membrane; method in brief: as §1
# [5] = biological target: Alpha-2A adrenergic receptor (Homo sapiens) (UniProt P08913); assay: Compound is evaluated for binding affinity towards Alpha-2A adrenergic receptor using [3H]MK912 at 10 uM
# Sigma 2 receptor [6] = assay: (§3) Binding affinity towards Sigma 2 receptor using [3H]ifenprodil in rat brain at 10 uM; format: tissue-based
# Method in brief: (§4)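 Radioligand competition binding was done by an outside contract lab (Pan Lab). Inhibition constants (Ki) were derived from displacement of the stated tritiated ligand. Each compound was tested at 10 µM. Where inhibition at that concentration stayed below 50%, no Ki was reported.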
# [7] = biological target: T3, Serotonin 1 (5-HT1) receptor (Rattus norvegicus, UniProt P28564+P30940+P19327+P28565); assay: Compound is evaluated for binding affinity towards 5-hydroxytryptamine 1 receptor using [3H]5-HT in rat brain cortex at 10 uM; format: tissue-based
# Method in brief: (§5)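 Single-concentration screen at 10 µM in contract radioligand binding assays. Records whether inhibition of specific radioligand binding stayed below 50%.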
# D(2) dopamine receptor [8] = biological target: T2, D(2) dopamine receptor; assay: Compound is evaluated for binding affinity towards Dopamine receptor D2 using [3H]spiperone in CHO cells; format: cell-based; method in brief: as §2
# Sigma 2 receptor [9] = assay: as §3; format: tissue-based; method in brief: as §5; remark: listed apart in the source
# [10] = biological target: T3, Serotonin 1 (5-HT1) receptor; assay: Compound is evaluated for binding affinity towards 5-hydroxytryptamine 1 receptor using [3H]5-HT in rat brain cortex; format: tissue-based; method in brief: as §2
# D(3) dopamine receptor = D(3) dopamine receptor (Homo sapiens, UniProt P35462); assay: Compound is evaluated for binding affinity towards recombinant human Dopamine receptor D3 using [3H]spiperone in CHO cells; format: cell-based; method in brief: as §2
# Histamine H1 receptor = Histamine H1 receptor (Cavia porcellus, UniProt P31389); assay: Compound is evaluated for binding affinity towards Histamine H1 receptor using [3H]pyrilamine in guinea pig lung; format: tissue-based; method in brief: as §2
# [11] = biological target: Sodium channel alpha subunits; brain (Types I, II, III) (Rattus norvegicus) (UniProt P04775+P04774+P08104); assay: Displacement of [3H]batrachotoxin from rat brain sodium channel at 10 uM; format: tissue-based; method in brief: as §4
# Sodium channel alpha subunits; brain (Types I, II, III) (Rattus norvegicus), sequence (P04775 whole entry, looked up, other chains not shown): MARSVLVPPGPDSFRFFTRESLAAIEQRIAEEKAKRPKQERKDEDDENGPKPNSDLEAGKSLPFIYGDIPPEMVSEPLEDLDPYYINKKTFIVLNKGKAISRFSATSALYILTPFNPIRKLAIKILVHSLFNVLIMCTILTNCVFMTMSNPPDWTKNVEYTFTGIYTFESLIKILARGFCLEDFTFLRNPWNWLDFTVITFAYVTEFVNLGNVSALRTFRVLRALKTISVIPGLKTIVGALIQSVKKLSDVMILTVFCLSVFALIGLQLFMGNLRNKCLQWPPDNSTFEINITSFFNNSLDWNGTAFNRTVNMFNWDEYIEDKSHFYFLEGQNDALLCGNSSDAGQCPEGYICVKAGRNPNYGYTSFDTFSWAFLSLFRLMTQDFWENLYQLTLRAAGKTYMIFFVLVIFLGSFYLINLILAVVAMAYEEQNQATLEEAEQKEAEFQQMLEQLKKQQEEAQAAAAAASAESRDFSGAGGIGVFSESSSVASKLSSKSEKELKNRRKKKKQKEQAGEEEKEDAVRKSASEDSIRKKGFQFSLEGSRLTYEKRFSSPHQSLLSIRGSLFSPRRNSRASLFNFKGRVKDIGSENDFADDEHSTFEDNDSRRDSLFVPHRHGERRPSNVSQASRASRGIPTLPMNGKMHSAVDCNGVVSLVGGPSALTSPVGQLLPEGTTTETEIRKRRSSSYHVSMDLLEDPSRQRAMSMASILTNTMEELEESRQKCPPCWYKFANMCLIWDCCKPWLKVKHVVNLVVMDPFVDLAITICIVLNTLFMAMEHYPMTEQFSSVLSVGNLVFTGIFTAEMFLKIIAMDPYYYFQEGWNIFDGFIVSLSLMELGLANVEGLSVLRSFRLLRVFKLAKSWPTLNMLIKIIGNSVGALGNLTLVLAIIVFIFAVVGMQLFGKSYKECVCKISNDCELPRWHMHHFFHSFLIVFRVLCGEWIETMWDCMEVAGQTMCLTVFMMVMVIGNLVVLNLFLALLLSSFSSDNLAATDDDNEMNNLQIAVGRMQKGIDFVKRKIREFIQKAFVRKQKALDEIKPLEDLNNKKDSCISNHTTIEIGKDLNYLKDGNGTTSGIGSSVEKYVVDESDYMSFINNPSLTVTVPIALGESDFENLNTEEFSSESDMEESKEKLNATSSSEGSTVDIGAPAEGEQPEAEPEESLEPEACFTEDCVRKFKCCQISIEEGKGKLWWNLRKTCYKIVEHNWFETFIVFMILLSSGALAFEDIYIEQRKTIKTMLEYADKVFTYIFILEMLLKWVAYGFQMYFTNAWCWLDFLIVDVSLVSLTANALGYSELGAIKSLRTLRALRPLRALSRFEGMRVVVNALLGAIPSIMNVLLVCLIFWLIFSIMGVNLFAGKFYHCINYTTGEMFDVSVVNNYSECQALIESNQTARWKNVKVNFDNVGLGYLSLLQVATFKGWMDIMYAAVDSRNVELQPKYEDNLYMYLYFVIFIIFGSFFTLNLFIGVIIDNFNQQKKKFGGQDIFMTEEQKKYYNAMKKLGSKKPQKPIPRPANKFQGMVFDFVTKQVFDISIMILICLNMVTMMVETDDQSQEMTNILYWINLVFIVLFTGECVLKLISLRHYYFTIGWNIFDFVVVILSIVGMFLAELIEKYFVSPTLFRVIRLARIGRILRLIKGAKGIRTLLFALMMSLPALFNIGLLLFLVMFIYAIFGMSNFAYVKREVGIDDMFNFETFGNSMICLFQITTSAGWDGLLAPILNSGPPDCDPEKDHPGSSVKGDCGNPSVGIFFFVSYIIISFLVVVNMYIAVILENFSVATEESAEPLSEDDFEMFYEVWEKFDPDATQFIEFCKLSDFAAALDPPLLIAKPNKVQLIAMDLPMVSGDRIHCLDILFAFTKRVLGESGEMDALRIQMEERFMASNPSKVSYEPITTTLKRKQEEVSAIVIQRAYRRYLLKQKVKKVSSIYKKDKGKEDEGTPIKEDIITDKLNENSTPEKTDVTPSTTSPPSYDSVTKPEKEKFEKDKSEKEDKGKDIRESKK
# Sodium channel alpha subunits; brain (Types I, II, III) (Rattus norvegicus), sequence (P08104 whole entry, looked up, other chains not shown): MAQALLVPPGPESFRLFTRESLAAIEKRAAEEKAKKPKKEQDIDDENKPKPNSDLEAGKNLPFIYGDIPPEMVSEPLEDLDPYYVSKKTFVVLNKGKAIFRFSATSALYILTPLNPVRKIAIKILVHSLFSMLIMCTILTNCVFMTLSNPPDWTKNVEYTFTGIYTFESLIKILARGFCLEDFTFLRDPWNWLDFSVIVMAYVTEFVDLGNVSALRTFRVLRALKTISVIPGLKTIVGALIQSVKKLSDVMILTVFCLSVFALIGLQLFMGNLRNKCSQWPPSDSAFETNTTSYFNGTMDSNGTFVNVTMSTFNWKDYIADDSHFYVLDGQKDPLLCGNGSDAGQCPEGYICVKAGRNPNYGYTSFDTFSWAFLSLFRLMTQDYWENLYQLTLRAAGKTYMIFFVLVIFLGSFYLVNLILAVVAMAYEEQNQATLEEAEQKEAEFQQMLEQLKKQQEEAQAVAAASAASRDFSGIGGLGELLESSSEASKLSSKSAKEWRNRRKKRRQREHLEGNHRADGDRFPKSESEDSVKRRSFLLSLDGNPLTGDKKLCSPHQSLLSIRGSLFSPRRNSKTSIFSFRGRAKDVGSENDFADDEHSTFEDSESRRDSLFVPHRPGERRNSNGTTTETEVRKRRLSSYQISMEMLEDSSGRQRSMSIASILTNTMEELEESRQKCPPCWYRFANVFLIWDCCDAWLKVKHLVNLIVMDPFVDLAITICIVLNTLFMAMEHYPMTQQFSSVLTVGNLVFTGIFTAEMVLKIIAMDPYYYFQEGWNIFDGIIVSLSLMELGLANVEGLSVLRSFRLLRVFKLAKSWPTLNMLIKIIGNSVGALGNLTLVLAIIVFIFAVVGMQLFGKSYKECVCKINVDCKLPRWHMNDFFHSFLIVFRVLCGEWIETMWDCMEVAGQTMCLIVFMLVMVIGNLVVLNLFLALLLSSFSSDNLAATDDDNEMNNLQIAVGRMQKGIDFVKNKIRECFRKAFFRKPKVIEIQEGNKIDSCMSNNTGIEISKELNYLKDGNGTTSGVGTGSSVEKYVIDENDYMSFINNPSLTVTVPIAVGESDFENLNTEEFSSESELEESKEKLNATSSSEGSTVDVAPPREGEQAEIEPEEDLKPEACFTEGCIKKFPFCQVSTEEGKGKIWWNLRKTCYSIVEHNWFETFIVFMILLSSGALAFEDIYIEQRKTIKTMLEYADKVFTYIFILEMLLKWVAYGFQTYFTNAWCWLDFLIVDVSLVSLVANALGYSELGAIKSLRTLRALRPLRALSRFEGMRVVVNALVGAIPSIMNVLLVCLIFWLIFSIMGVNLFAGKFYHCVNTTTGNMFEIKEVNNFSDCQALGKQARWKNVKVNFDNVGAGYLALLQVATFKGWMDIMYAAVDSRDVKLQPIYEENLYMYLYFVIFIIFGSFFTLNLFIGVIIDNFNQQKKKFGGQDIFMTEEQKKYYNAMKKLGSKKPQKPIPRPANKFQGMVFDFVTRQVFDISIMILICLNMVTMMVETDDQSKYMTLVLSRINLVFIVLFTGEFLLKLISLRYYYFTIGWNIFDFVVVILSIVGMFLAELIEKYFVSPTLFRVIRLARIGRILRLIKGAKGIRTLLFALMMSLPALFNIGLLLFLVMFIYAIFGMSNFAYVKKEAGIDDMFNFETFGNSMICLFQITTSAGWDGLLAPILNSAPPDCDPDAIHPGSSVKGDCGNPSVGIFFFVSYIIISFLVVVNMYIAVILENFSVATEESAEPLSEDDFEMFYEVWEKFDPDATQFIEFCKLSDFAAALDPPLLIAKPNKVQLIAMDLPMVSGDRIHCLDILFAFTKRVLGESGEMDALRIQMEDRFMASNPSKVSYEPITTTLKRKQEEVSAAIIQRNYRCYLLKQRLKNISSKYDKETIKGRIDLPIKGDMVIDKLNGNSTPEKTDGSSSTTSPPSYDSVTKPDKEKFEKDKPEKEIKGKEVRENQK
# T2 sequence (P14416 whole entry): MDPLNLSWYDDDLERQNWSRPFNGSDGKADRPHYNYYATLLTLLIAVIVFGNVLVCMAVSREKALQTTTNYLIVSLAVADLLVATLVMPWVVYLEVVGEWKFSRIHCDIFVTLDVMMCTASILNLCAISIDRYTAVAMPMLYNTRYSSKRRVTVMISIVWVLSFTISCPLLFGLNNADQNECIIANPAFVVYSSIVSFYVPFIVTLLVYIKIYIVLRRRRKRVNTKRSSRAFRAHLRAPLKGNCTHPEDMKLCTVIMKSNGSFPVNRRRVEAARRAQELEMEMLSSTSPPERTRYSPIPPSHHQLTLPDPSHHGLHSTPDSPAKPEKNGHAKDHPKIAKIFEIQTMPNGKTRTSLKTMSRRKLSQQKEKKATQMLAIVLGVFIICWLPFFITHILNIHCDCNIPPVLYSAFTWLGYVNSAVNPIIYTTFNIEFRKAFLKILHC
# Alpha-2A adrenergic receptor (Homo sapiens), sequence (P08913 whole entry): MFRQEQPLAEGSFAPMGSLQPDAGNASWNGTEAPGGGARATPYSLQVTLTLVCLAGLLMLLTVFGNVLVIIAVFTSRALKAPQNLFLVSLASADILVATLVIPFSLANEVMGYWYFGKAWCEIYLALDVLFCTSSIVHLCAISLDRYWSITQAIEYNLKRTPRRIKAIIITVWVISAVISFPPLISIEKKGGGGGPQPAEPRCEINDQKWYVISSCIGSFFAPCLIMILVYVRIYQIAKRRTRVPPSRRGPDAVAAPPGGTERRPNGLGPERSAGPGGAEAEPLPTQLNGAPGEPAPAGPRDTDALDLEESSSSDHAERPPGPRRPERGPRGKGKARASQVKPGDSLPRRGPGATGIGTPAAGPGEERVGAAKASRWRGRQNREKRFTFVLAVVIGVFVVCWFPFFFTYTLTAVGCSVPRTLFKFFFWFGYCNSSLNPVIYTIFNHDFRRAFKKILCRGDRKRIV
structure (smiles),measurement,setting,value
Oc1nc2ccccc2c2ncc(CN3CCN(c4ccccc4Cl)CC3)n12,Ki,[1],7.12 nM
same,inhibition,D(2) dopamine receptor [2],< 50%
same,pKi,Sigma 2 receptor [3],5.52
COc1ccccc1N1CCN(Cc2cn3c(O)nc4ccccc4c3n2)CC1,Ki,[4],6.53 nM
same,pKi,Sigma 2 receptor [3],5.31
COc1ccccc1N1CCN(C[C@@H]2CN=C3c4ccccc4NC(=O)N32)CC1,inhibition,[5],< 50%
COc1ccccc1N1CCN(Cc2cnc3c4ccccc4nc(O)n23)CC1,Ki,[4],5.06 nM
same,inhibition,Sigma 2 receptor [6],< 50%
COc1ccccc1N1CCN(CC2CN=C3c4ccccc4N=C(SC)N32)CC1 (stereo unspecified),Ki,[7],1839 nM
same,pKi,D(2) dopamine receptor [8],6.35
same,Inhibition,Sigma 2 receptor [9],< 50%
COc1ccccc1N1CCN(CC2CN3C(=O)Nc4ccccc4C3=N2)CC1 (stereo unspecified),Ki,[10],2500 nM
same,pKi,D(3) dopamine receptor,5.66
same,pKi,Histamine H1 receptor,6.02
same,inhibition,[11],< 50%
same,inhibition,Sigma 2 receptor [6],< 50%
